Results as given in paper PMC12928844 (Nature, 2025).

Assays:
[1] = test system: NSD2 and H3K36me2 levels in cell lines; assay: Western blot after KRASi treatment; type: cell-based; conditions: 100 nM sotorasib, 1 day
K^cPC PDAC tumours = assay: Autochthonous K^cPC PDAC mouse model treatment study; type: in vivo; conditions: 2 weeks of treatment, 10 mg kg−1 daily
How it was run: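 C57BL/6;129S1 mixed-background mice of both sexes, with littermates as controls. Control and monotherapy groups went through the same procedure but received vehicle. The survival end point was set by overall health criteria scoring, and health status and weight were checked daily.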

K^c/cP LUAD tumour cells = assay: scRNA-seq tumour fitness score of K^c/cP tumours; type: in vivo, mouse; conditions: 3 weeks of treatment
How it was run: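 KC/CP lung tumour-bearing mice (mixed C57BL/6;129S1, both sexes, littermate controls) received test compound at 100 mg kg−1 once daily i.p. in 40% (2-hydroxypropyl)-β-cyclodextrin, or vehicle. Tumour cells were filtered through 70 μm strainers, given ACK red-cell lysis, washed and counted for scRNA-seq. Malignant cells were called by inferCNV against normal mouse lung alveolar cells.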

K^c/cP LUAD tumours = assay: K^c/cP LUAD mouse model treatment study; type: in vivo; conditions: at humane end point; about 100 nodules per mouse at start

SMILES: C=CC(=O)N1CCN(c2nc(=O)n(-c3c(C)ccnc3C(C)C)c3nc(-c4c(O)cccc4F)c(F)cc23)[C@@H](C)C1 [KRASi, sotorasib]
- levels of NSD2 or H3K36me2 (western) [1]: does not impact
- ERK1/2 phosphorylation in PDAC tumour lysates (western) (K^cPC PDAC tumours): blocked ERK1 and ERK2 (ERK1/2) phosphorylation
- tumour fitness score (scRNA-seq) (K^c/cP LUAD tumour cells): decreased score
- individual tumours (nodules) eliminated (K^c/cP LUAD tumours): ~75%
